Data published in PMC8649514 (Journal of the American Heart Association: Cardiovascular …, 2021).
Bridges are numbered along the chain shown (N, C = ends). Where no end group is shown, it is not given here.

Columns and labels:
[1] = tested on: ventricular lysates of β2‐AR transgenic mouse hearts; test: Quantification of peptide accumulation in mouse heart lysates; type: in vivo; conditions: sulfo‐Cy5.5 cyclic peptide iv 0.5 mg/kg, 4 h, β2‐AR Tg mice; n=4 per group
[2] = tested on: heart and organs of β2‐AR transgenic mice; test: Cardiac tracer uptake in whole organs by ex vivo NIR fluorescence imaging; set-up: species or system mouse; conditions: iv 0.5 mg/kg, 4 h, whole-organ Odyssey scan; P=0.057–0.1; n=4 per group
[3] = tested on: collagen IV; test: Coimmunostaining of collagen IV and T peptide in human cardiac tissue; conditions: ex vivo costaining, IHD patient heart section, confocal microscopy
Method in brief: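 Fresh-frozen IHD and nonfibrotic donor human heart cryosections (10 or 5 µm) were PBS-washed, blocked in 10% normal goat serum for 2 h at room temperature, and incubated 72 h at 4 °C with sulfo-Cy5.5 T peptide (0.0375 µg/mL in PBS). Collagen IV was stained with primary antibody (10 µg/mL, overnight, 4 °C) and Alexa Fluor 488 anti-rabbit secondary (2 µg/mL). Nuclei were stained with Hoechst (5 µg/mL), and images were taken by confocal microscopy at ×20.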

Substance	amount of peptide per gram tissue, left vs right transgenic ventricle [1]	peptide accumulation in kidneys and lungs, fibrotic vs nontransgenic mice [2]	overlap with collagen IV in human cardiac tissue [3]
GKWHCTTKFPHHYCLYG (disulfide 5-14 (inferred)) [cyclic peptide]	twice	near‐significant enhancement	
TLTYTWS [T peptide]			high degree of overlap
